Published values from different studies.
Protocols differ between the studies behind these lines.
Target: Prostaglandin G/H synthase 1 (PTGS1, Ovis aries, UniProt P05979)
Effect on: enzyme activity
Mode: inhibitor
Residues used in one study (P05979 25-600): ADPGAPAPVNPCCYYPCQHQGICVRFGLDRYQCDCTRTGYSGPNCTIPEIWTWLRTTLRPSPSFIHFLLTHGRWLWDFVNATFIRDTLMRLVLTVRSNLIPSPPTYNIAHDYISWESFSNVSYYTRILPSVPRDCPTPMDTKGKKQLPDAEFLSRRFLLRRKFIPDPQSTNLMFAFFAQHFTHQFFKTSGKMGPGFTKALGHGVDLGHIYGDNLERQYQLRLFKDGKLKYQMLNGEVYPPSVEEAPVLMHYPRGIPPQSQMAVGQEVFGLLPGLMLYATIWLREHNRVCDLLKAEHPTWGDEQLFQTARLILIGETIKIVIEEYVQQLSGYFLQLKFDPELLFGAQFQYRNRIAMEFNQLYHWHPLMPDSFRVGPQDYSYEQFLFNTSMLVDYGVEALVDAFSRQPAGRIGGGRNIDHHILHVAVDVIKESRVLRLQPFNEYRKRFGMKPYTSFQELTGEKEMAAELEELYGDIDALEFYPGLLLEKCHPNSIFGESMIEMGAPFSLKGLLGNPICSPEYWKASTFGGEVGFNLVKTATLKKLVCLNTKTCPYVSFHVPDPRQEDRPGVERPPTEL

| Structure (SMILES) | assay | IC50 [µM] |
| --- | --- | --- |
| Cc1cccc2nc(-c3ccc(S(C)(=O)=O)cc3)c(Nc3ccc(F)cc3)n12 | fluorescence | 40.2 |
| CS(=O)(=O)c1ccc(-n2cc(/C=N/N=c3\[nH]c(-c4ccc(Br)cc4)cs3)c(-c3ccc(Br)cc3)n2)cc1 | – | 9.42 |
| CC(C(=O)O)c1cccc(C(=O)c2ccccc2)c1 (stereo not drawn) | – | 0.05 |
| COc1ccccc1-c1cccc([N+](=O)[O-])c1F | absorbance | 9.34 |
| Cc1ccc(/C=C2\C=C(CC(=O)O)c3cc(F)ccc32)cc1 | – | 3.2 |
| CS(=O)(=O)c1ccc(-c2nc3ccccn3c2Nc2ccc(Cl)cc2)cc1 | fluorescence | 34.3 |
| CC(C)Cc1ccc(-c2nn(-c3ccc(S(C)(=O)=O)cc3)cc2/C=N/N=c2\[nH]c(-c3ccc([N+](=O)[O-])cc3)cs2)cc1 | – | 34.4 |
| Cc1ccn2c(Nc3ccc(F)cc3)c(-c3ccc(S(C)(=O)=O)cc3)nc2c1 | fluorescence | 33.6 |
| CC(C)Cc1ccc(-c2nn(-c3ccc(S(C)(=O)=O)cc3)cc2/C=N\N=C2/NC(=O)CS2)cc1 | – | 19.7 |
| C[C@@H]1O[C@@H](O[C@H]2[C@H](Oc3c(-c4ccc(O)cc4)oc4cc(O)cc(O)c4c3=O)O[C@H](CO[C@@H]3O[C@H](CO)[C@@H](O)[C@H](O)[C@H]3O)[C@@H](O)[C@@H]2O)[C@H](O)[C@H](O)[C@H]1O | absorbance | 21.8 |
| O=[N+]([O-])c1cccc(-c2ccccc2F)c1F | absorbance | 10.2 |
| CSc1ccc(/C=C2\C=C(CC(=O)NS(=O)(=O)c3ccc(Cl)s3)c3cc(F)ccc32)cc1 | – | 2 |
| COc1ccccc1-c1ccc(F)c(C(F)(F)F)c1 | absorbance | 9.99 |
| Cc1cccn2c(Nc3ccccc3)c(-c3ccc(S(C)(=O)=O)cc3)nc12 | fluorescence | 35.6 |
| O=C(O)CC1=C/C(=C\c2cccc(-c3ccc(F)cc3)n2)c2ccc(F)cc21 | – | 9.3 |
| CS(=O)(=O)c1ccc(-c2ncccc2-c2nc3ccccc3s2)cc1 | absorbance | > 100 |
| COc1ccc(Nc2c(-c3ccc(S(C)(=O)=O)cc3)nc3ccccn23)cc1 | fluorescence | 16.5 |
| COc1ccc(F)c(-c2ccccc2F)c1 | absorbance | 9.98 |
| Cc1ccc(-c2nc3ccccc3s2)c(-c2ccc(S(N)(=O)=O)cc2)c1 | absorbance | > 100 |
| CS(=O)(=O)c1ccc(-n2cc(/C=N/N=c3\[nH]c(-c4ccc([N+](=O)[O-])cc4)cs3)c(-c3ccc([N+](=O)[O-])cc3)n2)cc1 | – | 38.5 |
| Cc1ccc(Nc2c(-c3ccc(S(C)(=O)=O)cc3)nc3c(C)cccn23)cc1 | fluorescence | 35.6 |
| NS(=O)(=O)c1ccc(-c2ncccc2-c2nc3ccccc3s2)cc1 | absorbance | > 100 |
| Cc1ccc(Nc2c(-c3ccc(S(C)(=O)=O)cc3)nc3cccc(C)n23)cc1 | fluorescence | 19.6 |
| Cc1ccc(-c2nn(-c3ccc(S(C)(=O)=O)cc3)cc2/C=N\N=c2/[nH]c(-c3ccc([N+](=O)[O-])cc3)cs2)cc1 | – | 49.6 |
